Legend:
[1] = Growth inhibition of human HCC2998 cells; format: functional; conditions: HCC 2998
[2] = Cytotoxicity against human ovarian cancer cells assessed as cell growth at 10 uM relative to control; format: functional; conditions: Cancer cell lines, read-out: Activity
Summary of the method: (§1)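 Single-concentration screen against a panel of human cancer cell lines. Each value is the mean percent growth across the cell lines of that tumour subpanel.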

MDA-MB-231 = assay: Growth inhibition of human MDA-MB-231 cells; format: functional
Chymotrypsinogen A = Chymotrypsinogen A (Bos taurus, UniProt P00766); assay: Inhibition of bovine pancreatic alpha-chymotrypsin using Suc-Leu-Leu-Val-Tyr-AMC as substrate by fluorescence assay; conditions: read-out: Ki
Summary of the method: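 Enzyme incubated at 20 °C in 50 mM Tris pH 8.0, 100 mM NaCl, 5 mM EDTA, 7.5% DMSO with varied inhibitor concentrations. Substrate hydrolysis followed for 10 min. Ki from progress curves; mean of three determinations.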

[3] = Growth inhibition of human OVCAR8 cells; format: functional
[4] = biological target: T1, Proteasome Macropain subunit MB1 (Homo sapiens) (UniProt P28074); assay: Inhibition of chymotrypsin-like activity of 20S proteasome in human erythrocytes using Suc-Leu-Leu-Val-Tyr-AMC as substrate at 20 uM by fluorescence assay relative to control
T1 sequence (whole entry): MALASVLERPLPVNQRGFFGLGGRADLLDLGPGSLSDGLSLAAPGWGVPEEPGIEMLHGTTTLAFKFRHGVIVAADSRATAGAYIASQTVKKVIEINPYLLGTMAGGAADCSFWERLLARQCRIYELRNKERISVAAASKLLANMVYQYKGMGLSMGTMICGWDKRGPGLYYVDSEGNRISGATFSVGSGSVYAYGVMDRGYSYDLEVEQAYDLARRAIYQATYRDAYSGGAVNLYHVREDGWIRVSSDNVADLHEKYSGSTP
Summary of the method: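 Single inhibitor concentration, equivalent DMSO as negative control. AMC fluorescence read at ex 380/em 460 nm; percent inhibition of ChT-L activity.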

RPMI-8226 = assay: Growth inhibition of human RPMI8226 cells; format: functional
A498 = assay: Growth inhibition of human A498 cells; format: functional
[5] = Growth inhibition of human OVCAR4 cells; format: functional
[6] = Growth inhibition of human OVCAR5 cells; format: functional; conditions: OVCAR-5
Malme-3M = assay: Growth inhibition of human MALME-3M cells; format: functional
KM12 = assay: Growth inhibition of human KM12 cells; format: functional
U-251 = assay: Growth inhibition of human U251 cells; format: functional
[7] = Growth inhibition of human BT549 cells; format: functional
CCRF-CEM = assay: Growth inhibition of human CCRF-CEM cells; format: functional
HT-29 = assay: Growth inhibition of human HT-29 cells; format: functional
NCI-H322M = assay: Growth inhibition of human NCI-H322M cells; format: functional
[8] = Growth inhibition of human RXF393 cells; format: functional
[9] = Cytotoxicity against human renal cancer cells assessed as cell growth at 10 uM relative to control; format: functional; conditions: Cancer cell lines, read-out: Activity; summary of the method: as §1
PC-3 = assay: Growth inhibition of human PC3 cells; format: functional
MDA-MB-435 = assay: Growth inhibition of human MDA-MB-435 cells; format: functional
[10] = Cytotoxicity against human melanoma cells assessed as cell growth at 10 uM relative to control; format: functional; conditions: read-out: Activity; summary of the method: as §1
MCF7 = assay: Growth inhibition of human MCF7 cells; format: functional
MDA-MB-468 = assay: Growth inhibition of human MDA-MB-468 cells; format: functional
[11] = Cytotoxicity against human leukemia cells assessed as cell growth at 10 uM relative to control; format: functional; conditions: read-out: Activity; summary of the method: as §1
[12] = Growth inhibition of human UO31 cells; format: functional; conditions: UO-31
NCI-H460 = assay: Growth inhibition of human NCI-H460 cells; format: functional
[13] = Growth inhibition of human UACC257 cells; format: functional; conditions: UACC-257
SW-620 = assay: Growth inhibition of human SW620 cells; format: functional
SNB-19 = assay: Growth inhibition of human SNB19 cells; format: functional
SK-OV-3 = assay: Growth inhibition of human SKOV3 cells; format: functional
SF-268 = assay: Growth inhibition of human SF268 cells; format: functional
K562 = assay: Growth inhibition of human K562 cells; format: functional
A549 = assay: Growth inhibition of human A549/ATCC cells; format: functional
[14] = read-out: LC50 (the source's name)

Work on `CC(C)C[C@H](NC(=O)CCn1ccc2ccc(Br)cc2c1=O)B(O)O` yielded a GI50 [1] of 1.14 µM, an LC50 [1] of 8.42 µM and a TGI [1] of 3.09 µM. The growth at 10 µM [2] was 38.8%, the GI50 (MDA-MB-231) was 1.2 µM and the TGI (MDA-MB-231) was 12.2 µM. The CC50 (MDA-MB-231; [14]) was over 100 µM, the Ki (Chymotrypsinogen A) was 23.7 µM and the GI50 ([3]; OVCAR-8) was 3.64 µM. For the same compound, the TGI ([3]; OVCAR-8) was over 100 µM, the CC50 ([3]; OVCAR-8, read-out: LC50 (the source's name)) was over 100 µM and the inhibition [4] was over 40%. The GI50 (RPMI-8226) was 0.32 µM, the TGI (RPMI-8226) was over 100 µM and the CC50 (RPMI-8226; [14]) was over 100 µM. It also gave a GI50 (A498) of 0.13 µM, an LC50 (A498) of over 100 µM and a TGI (A498) of 0.74 µM. The GI50 ([5]; OVCAR-4) was 2.06 µM, the TGI ([5]; OVCAR-4) was over 100 µM and the CC50 ([5]; OVCAR-4, read-out: LC50 (the source's name)) was over 100 µM. The GI50 [6] was 3.15 µM, the LC50 [6] was over 100 µM and the TGI [6] was 97.3 µM. The GI50 (Malme-3M) was 0.68 µM, the TGI (Malme-3M) was 7.95 µM and the CC50 (Malme-3M; [14]) was over 100 µM. It also gave a GI50 (KM12) of 1.33 µM, an LC50 (KM12) of over 100 µM and a TGI (KM12) of 4.38 µM. For the same compound, the GI50 (U-251) was 1.18 µM, the TGI (U-251) was over 100 µM and the CC50 (U-251; [14]) was over 100 µM. For the same compound, the GI50 ([7]; BT-549) was 0.36 µM, the TGI ([7]; BT-549) was 4.32 µM and the CC50 ([7]; BT-549, read-out: LC50 (the source's name)) was over 100 µM. For the same compound, the GI50 (CCRF-CEM) was 0.43 µM, the TGI (CCRF-CEM) was over 100 µM and the CC50 (CCRF-CEM; [14]) was over 100 µM. For the same compound, the GI50 (HT-29) was 0.45 µM, the LC50 (HT-29) was over 100 µM and the TGI (HT-29) was over 100 µM. The GI50 (NCI-H322M) was over 100 µM, the TGI (NCI-H322M) was over 100 µM and the CC50 (NCI-H322M; [14]) was over 100 µM. For the same compound, the GI50 ([8]; RXF 393) was 0.28 µM, the TGI ([8]; RXF 393) was 0.88 µM and the CC50 ([8]; RXF 393, read-out: LC50 (the source's name)) was 5.39 µM. For the same compound, the growth at 10 µM [9] was -4%, the GI50 (PC-3) was 4.19 µM and the TGI (PC-3) was over 100 µM. For the same compound, the CC50 (PC-3; [14]) was over 100 µM, the GI50 (MDA-MB-435) was 0.18 µM and the TGI (MDA-MB-435) was 0.37 µM. The CC50 (MDA-MB-435; [14]) was 0.78 µM, the growth at 10 µM [10] was -19.2% and the GI50 (MCF7) was 0.39 µM. The TGI (MCF7) was over 100 µM, the CC50 (MCF7; [14]) was over 100 µM and the GI50 (MDA-MB-468) was 0.26 µM. The TGI (MDA-MB-468) was 0.74 µM, the CC50 (MDA-MB-468; [14]) was over 100 µM and the growth at 10 µM [11] was 0.02%. It also gave a GI50 [12] of 0.98 µM, an LC50 [12] of over 100 µM and a TGI [12] of 15.4 µM. The GI50 (NCI-H460) was 3.18 µM, the LC50 (NCI-H460) was over 100 µM and the TGI (NCI-H460) was over 100 µM. It also gave a GI50 [13] of 0.73 µM, a TGI [13] of 2.86 µM and a GI50 (SW-620) of 0.38 µM. For the same compound, the LC50 (SW-620) was over 100 µM, the TGI (SW-620) was over 100 µM and the GI50 (SNB-19) was 0.96 µM. It also gave a TGI (SNB-19) of over 100 µM, a CC50 (SNB-19; [14]) of over 100 µM and a GI50 (SK-OV-3) of 2.36 µM. The LC50 (SK-OV-3) was over 100 µM, the TGI (SK-OV-3) was 71.5 µM and the GI50 (SF-268) was 0.7 µM. The LC50 (SF-268) was over 100 µM, the TGI (SF-268) was 3.85 µM and the GI50 (K562) was 1.08 µM. The TGI (K562) was over 100 µM, the CC50 (K562; [14]) was over 100 µM and the GI50 (A549) was 2.39 µM. It also gave a TGI (A549) of over 100 µM and a CC50 (A549; [14]) of over 100 µM.

Reference: ChEMBL document CHEMBL3286129, “Optimization of peptidomimetic boronates bearing a P3 bicyclic scaffold as proteasome inhibitors” (Eur J Med Chem, 2014)
